MPTP block – permeability transition pore inhibition; inhibition, % at 10 µM; hit rate 1.4% among 360,000; isolated mouse mitochondria, Ca2+ swelling absorbance, 30 min;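 active means inhibition of 50% or more, scaled per plate between neutral and stimulator controls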;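 further: 0% = DMSO wells given calcium and 100% = 1 mM EGTA wells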
697 NFkB inh – lowers PMA/ionomycin-induced NF-kB signal in 697 B cells | 697 B-cell NF-kB luciferase reporter, 16 h | inhibition, % at 4 µM | hit rate 0.33% among 330,000 | AID 435022; in the data active means inhibition above about 35%
Jurkat NFkB inh – lowers PMA/ionomycin-induced NF-kB signal in Jurkat cells. PMA/ionomycin-induced NF-kB luciferase reporter, luminescence. inhibition, % at 4 µM. hit rate 0.53% among 330,000. AID 435003; in the data active means inhibition above about 50%
NR2E3 ag-1 – NR2E3 (human) agonism; GST-NR2E3/biotin-RetCOR TR-FRET, 1536-well; inhibition of corepressor binding, % at 4.78 µM; hit rate 0.12% among 320,000;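 active means percent inhibition above the cutoff of mean plus 3 SD of all tested compounds, set per screening campaign, cut at about 20% in these data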;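 further: 0% = DMSO wells and 100% = biotin wells as full block of FRET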
Target sequence (Q9Y5X4 whole entry, looked up): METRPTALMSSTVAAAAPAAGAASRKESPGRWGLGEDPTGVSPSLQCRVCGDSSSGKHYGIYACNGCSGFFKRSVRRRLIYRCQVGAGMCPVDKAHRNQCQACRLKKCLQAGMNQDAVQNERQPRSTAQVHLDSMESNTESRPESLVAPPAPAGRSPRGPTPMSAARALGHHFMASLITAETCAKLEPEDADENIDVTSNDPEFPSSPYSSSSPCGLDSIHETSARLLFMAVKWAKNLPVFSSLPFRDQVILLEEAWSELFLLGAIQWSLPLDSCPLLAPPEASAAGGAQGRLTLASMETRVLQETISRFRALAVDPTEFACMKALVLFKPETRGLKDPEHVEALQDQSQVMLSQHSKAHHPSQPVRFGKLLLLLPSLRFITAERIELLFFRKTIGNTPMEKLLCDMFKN
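System: GST-tagged NR2E3 plus biotinylated RetCOR corepressor; Buffer or medium: pH 7.5 Tris-based buffer; Probe or stimulus: RetCOR corepressor, biotinylated, 7 nM; Doses: compound at 4.8 µM, single dose; Schedule: 5 h incubation at 4 °C; Technique: time-resolved FRET; Evaluation: percent inhibition of TR-FRET ratio; Replication: one well per compound, singlicate testing.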
NR2E3 ag-2 – human photoreceptor-specific nuclear receptor agonism | inhibition of corepressor binding, % at 3.98 µM | CHO-S Gal4-NCOR/VP16-NR2E3 two-hybrid, luciferase | hit rate 0.35% among 360,000 | Q9Y5X4;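 active means inhibition above the mean of all tested compounds plus 3 SD, cut at about 70% in these data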;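 further: 0% = DMSO with NR2E3 transfected cells and 100% = cells lacking NR2E3 construct; higher means lower luciferase signal from less NR2E3 corepressor binding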
aDG glyco act – increases alpha dystroglycan glycosylation; Pro5-aDG cells, alpha-DG glycosylation AlphaScreen (IIH6); 0% Pro5, 100% B10-LARGE cell signal; activation, % at 10 µM; hit rate 0.22% among 360,000; AID 624168;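 active means activation of at least 8% versus controls, or a plate z-score of at least 8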;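 further: Pro5 are CHO cells carrying HIG-tagged alpha-DG that lacks glycosylation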
Rh123 counter – Rhodamine 123 counter-screen of mitochondrial pore hits; shares compounds with MPTP block; isolated mitochondria, membrane potential, Rhodamine 123 fluorescence; inhibition, % at 10 µM; hit rate 78% among 5,000; AID 624504; in the data active means inhibition above about 22%;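 further: 0% = DMSO vehicle and 100% = positive control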
MPTP swell DR – dose response confirmation of mitochondrial permeability transition pore inhibitors; shares compounds with MPTP block; isolated mitochondria swelling, absorbance; IC50, µM; hit rate 58% among 780; AID 651561; in the data active means IC50 below about 20 µM
MPTP cs DR – active in counter-screen for permeability transition pore inhibitors; isolated mitochondria counterscreen, fluorescence read-out; shares compounds with MPTP block; IC50, µM; hit rate 49% among 780; in the data active means IC50 below about 80 µM
Numbers without * were called inactive; i = inactive; . = no result given. Only some compounds are listed: those with a hit (about 2.4% of all), similar ones and a draw of the others.

SMILES	MPTP block	697 NFkB inh	Jurkat NFkB inh	NR2E3 ag-1	NR2E3 ag-2	aDG glyco act	Rh123 counter	others
COC(=O)c1cc(Cl)c(NC(=O)/C=C/c2ccc(Cl)cc2Cl)cc1OC	83*	-24	-22	-2	-5	0	3	MPTP swell DR=i;MPTP cs DR=4.4*
Cc1c(CCC(=O)NCCCCCC(=O)O)c(=O)oc2c(C)c3oc4c(c3cc12)CCCC4	0	23	-13	.	-2	0	.
Cc1cccc(C(=O)NC(=S)NNC(=O)c2ccc(Cl)cc2)c1	95*	.	.	-2	13	1	19
COc1ccc(NC(=O)C[C@H]2C(=O)N(Cc3ccccc3)C[C@@H]2CSC)cc1	0	.	.	.	-12	0	.
CCC(=O)N1CCc2cc(S(=O)(=O)NCCC(=O)NC3CCCCCC3)ccc21	-2	9	6	0	17	0	.
Nc1nc(Cl)cc(NCCc2ccc(O)cc2)n1	4	-26	-6	2	6	0	.
COc1ccc(-c2nc(CS(=O)CC(=O)NCc3ccco3)c(C)o2)cc1 (stereo unspecified)	0	9	17	-1	-23	0	.
S=C(Nc1ccc(Cl)cc1)Nc1ccc2c(c1)OCCO2	50*	-34	-40	.	-9	0	99*
O=C(OCc1ccc(O)cc1)c1c(-c2ccsc2)oc2ccc(N3CCOCC3)cc12	1	-42	-4	-1	4	2	.
COC(=O)c1scc(C#N)c1N/N=C(\C#N)S(=O)(=O)c1ccc(Cl)cc1	67*	-16	6	5	-25	0	84*
CCOC(=O)/C=C/C(=O)Nc1cc(S(=O)(=O)Nc2ccc(OC)cc2)ccc1N1CCOCC1	57*	-10	-14	.	22	0	70*
O=C(Nc1ccccc1)C1CCCN(C(=O)c2ccc(F)cc2)C1 (stereo unspecified)	0	21	-2	-3	11	0	.
O=C(N/N=C/c1cccc(C(F)(F)F)c1)c1ccccc1O	65*	-20	-8	-1	-13	0	55*
C=CC[n+]1c(-c2ccc(OC)c(OC)c2)csc1NNC(=O)Nc1ccccc1	64*	1	28	5	-15	1	31*
Cc1ccc(S(=O)(=O)/N=C2/NC(=O)/C(=C/c3ccc(Br)o3)S2)cc1	53*	-29	-5	0	8	0	68*
CN=c1scc(-c2cccs2)n1/N=C/c1ccc(O)c(O)c1O	10	-248	-54	1	-143	0	.
Cc1ccc(S(=O)(=O)N2CCCC(C(=O)NC3=NCCS3)C2)cc1 (stereo unspecified)	70*	0	-23	1	6	0	8	MPTP swell DR=>100;MPTP cs DR=>80
O=C(COc1ccc(-n2ccnc2)cc1)Nc1cccc(Cl)c1	89*	28	1	-1	4	0	57*
CN1CCC(N(C)C(=O)c2cc(-c3ccccc3Cl)nc3ccccc23)CC1	0	1	-12	2	7	1	.
COc1ccc(N/N=C(\C#N)C(N)=O)cc1	0	7	6	1	12	0	.
CCCCn1c(SCC(=O)Nc2oc(C)c3c(C)n[nH]c(=O)c23)nc2cc(S(N)(=O)=O)ccc21	-3	21	12	1	0	0	.
O=C(CN1CCN(Cc2ccc(Cl)cc2)C1=O)NCCCN1CCN(c2ccc(F)cc2)CC1	69*	-11	20	-5	18	2	16	MPTP swell DR=11*;MPTP cs DR=12*
COc1ccc(NC(=S)NC(NC(=O)c2cccc(C)c2)C(Cl)(Cl)Cl)c([N+](=O)[O-])c1 (stereo unspecified)	71*	12	-1	-3	-27	0	64*
CN(CCCN1c2ccccc2CCc2ccccc21)CC(=O)c1ccc(Cl)cc1	.	-9	-16	-2	.	.	.
CCN(C[C@H]1N[C@@](CC)(C(=O)OC)[C@H]2C(=O)N(C)C(=O)[C@@H]12)C(=O)COc1ccccc1	1	0	9	.	-17	0	.
SMILES	MPTP block	697 NFkB inh	Jurkat NFkB inh	NR2E3 ag-1	NR2E3 ag-2	aDG glyco act	Rh123 counter	others
COc1ccc(CCNCC(=O)Nc2ccc(C)c(S(=O)(=O)N(C)C)c2)cc1	68*	7	-13	-1	-2	0	-3	MPTP swell DR=i;MPTP cs DR=74*
Cc1nc(N)nc(N)c1/C=C/C(C)(C)c1ccc(Cl)cc1	97*	.	.	.	9	0	91*
COc1ccccc1CNc1nc(NCC2CC2)nc2ccsc12	80*	.	.	.	13	0	92*
COc1ccc(N2CCN(CCC(O)c3ccc4ccccc4c3)CC2)cc1 (stereo unspecified)	-1	-9	-18	4	29	0	.
COc1cc(C(=O)OCC(=O)N2CCN(C(C)=O)CC2)ccc1OCC(C)C	-1	15	6	-1	-20	0	.
FC(F)(F)c1cc(CO[C@@H]2CCCN[C@@H]2c2ccccc2)cc(C(F)(F)F)c1	103*	25	3	-1	0	0	-20	MPTP swell DR=4.3*;MPTP cs DR=54*
COC(=O)c1c(NC(=O)c2ccc(OC(C)C)cc2)sc2c1CC(C)(C)NC2(C)C	87*	-12	19	2	4	1	2	MPTP swell DR=>100;MPTP cs DR=56*
CN(CC(=O)Nc1cccc(F)c1)CC(=O)Nc1ccccc1[N+](=O)[O-]	78*	-19	6	1	33	0	51*
CN1CCN(c2nc(-c3ccccn3)nc3ccccc23)CC1	0	5	0	3	-22	4	.
CN(Cc1ccccc1)CC(O)COc1ccc(CNCc2ccc(Cl)s2)cc1 (stereo unspecified)	91*	-14	-19	0	2	6.2*	-6	MPTP swell DR=8*;MPTP cs DR=36*
COC(=O)c1ccc(NC(=O)Nc2ccc(F)cc2)cc1	64*	-21	-40	2	-84	0	96*
CCCCC(CC)C(=O)Nc1ncc([N+](=O)[O-])s1 (stereo unspecified)	98*	-8	-2	1	-15	0	100*
O=C(CSc1nc2ccccc2c(=O)n1-c1ccccc1)N1CCc2ccccc2C1	84*	-58	30	0	-17	0	75*
Cc1cc(C(=O)Nc2ccc(N3CCCC3)c(Cl)c2)ccc1[N+](=O)[O-]	80*	-50	-55	2	-85	1	86*

Source: PubChem BioAssay
